ChEMBL document CHEMBL5038671, “Hydrophobic Tagging-Induced Degradation of PDEδ in Colon Cancer Cells” (ACS Med Chem Lett, 2022)

Legend:
SW480 [1] = test: Antiproliferative activity against human SW480 cells assessed as cell growth inhibition and measured after 72 hrs by CCK8 assay; conditions: SW480, 72 h
HCT-116 = test: Antiproliferative activity against human HCT-116 cells assessed as cell growth inhibition and measured after 72 hrs by CCK8 assay; conditions: HCT-116, 72 h
SW480 [2] = test: Antiproliferative activity against human SW480 cells assessed as apoptosis induction at 50 uM measured for 24 hrs by Annexin V-FITC/PI staining based flow cytometry analysis (reference value: 46%); format: functional
[3] = molecular target: Retinal rod rhodopsin-sensitive cGMP 3',5'-cyclic phosphodiesterase subunit delta (Homo sapiens, UniProt O43924); test: Binding affinity to PDE delta (unknown origin) assessed as dissociation constant measured after 2 hrs by fluorescence polarization assay
Retinal rod rhodopsin-sensitive cGMP 3',5'-cyclic phosphodiesterase subunit delta, sequence (O43924 whole entry): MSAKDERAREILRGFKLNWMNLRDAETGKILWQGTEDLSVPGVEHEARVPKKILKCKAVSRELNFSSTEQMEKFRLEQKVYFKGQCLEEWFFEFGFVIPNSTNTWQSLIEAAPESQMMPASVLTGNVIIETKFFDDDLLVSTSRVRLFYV

SW480 [4] = test: Down regulation of p-Akt expression in human SW480 cells measured for 24 hrs by western blot analysis; format: functional, cell-based
How it was run: (§1)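 PDEδ downstream proteins examined in SW480 cells treated 24 h, by Western blot; blots repeated at least three times, bar graphs as mean ± SD.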

SW480 [5] = test: Down regulation of p-ERK expression in human SW480 cells measured for 24 hrs by western blot analysis; format: functional, cell-based; how it was run: as §1
SW480 [6] = test: Antiproliferative activity against human SW480 cells assessed as apoptosis induction at 30 uM measured for 24 hrs by Annexin V-FITC/PI staining based flow cytometry analysis (reference value: 46%); format: functional
SW480 [7] = test: Antiproliferative activity against human SW480 cells assessed as apoptosis induction at 40 uM measured for 24 hrs by Annexin V-FITC/PI staining based flow cytometry analysis (reference value: 46%); format: functional

SMILES | IC50 (SW480 [1]) [µM] | IC50 (HCT-116) [µM] | other results
Cc1ccc(-n2nc3c(=O)n(CCCC(=O)NCCCC(=O)NCC45CC6CC(CC(C6)C4)C5)nc(C)c3c2C)cc1 | 8 | 11.4 | 
Cc1ccc(-n2nc3c(=O)n(CCCC(=O)NCC(C)c4ccccc4)nc(C)c3c2C)cc1 (centres undefined) | 18.3 | 82.4 | Activity (SW480 [2]): 5.4%
Cc1ccc(-n2nc3c(=O)n(CCCC(=O)NCC45CC6CC(CC(C6)C4)C5)nc(C)c3c2C)cc1 | > 100 | > 100 | 
Cc1ccc(-n2nc3c(=O)n(CCCC(=O)NC45CC6CC(CC(C6)C4)C5)nc(C)c3c2C)cc1 | > 100 | > 100 | 
Cc1ccc(-n2nc3c(=O)n(CCCC(=O)NCCCCCC(=O)NCC45CC6CC(CC(C6)C4)C5)nc(C)c3c2C)cc1 | > 100 | 32.5 | 
Cc1ccc(-n2nc3c(=O)n(CCCC(=O)NCCc4ccc(NC(=O)CCCCCCNC(=O)CC56CC7CC(CC(C7)C5)C6)cc4)nc(C)c3c2C)cc1 | > 100 | > 100 | 
Cc1ccc(-n2nc3c(=O)n(CCCC(=O)NCCc4ccc(NC(=O)CCCCCCCCCC(=O)NCC56CC7CC(CC(C7)C5)C6)cc4)nc(C)c3c2C)cc1 | 14 | > 100 | Ki [3]: > 1000 nM
Cc1ccc(-n2nc3c(=O)n(CCCC(=O)NCCc4ccc(NC(=O)CCCCCC(=O)NCC56CC7CC(CC(C7)C5)C6)cc4)nc(C)c3c2C)cc1 | > 100 | > 100 | 
Cc1ccc(-n2nc3c(=O)n(CCCC(=O)NCCCCCCNC(=O)CC45CC6CC(CC(C6)C4)C5)nc(C)c3c2C)cc1 | 4.8 | 7.7 | Activity (SW480 [4]): Dose-Dependent Effect; Activity (SW480 [5]): Dose-Dependent Effect; Activity (SW480 [6]): 15.23%; Activity (SW480 [7]): 83.67%
Cc1ccc(-n2nc3c(=O)n(CCCC(=O)NCCc4ccc(NC(=O)CCCC(=O)NCC56CC7CC(CC(C7)C5)C6)cc4)nc(C)c3c2C)cc1 | 19.8 | 39 | 
Cc1ccc(-n2nc3c(=O)n(CCCC(=O)NCCCCNC(=O)CC45CC6CC(CC(C6)C4)C5)nc(C)c3c2C)cc1 | 7 | 50.7 | 
Cc1ccc(-n2nc3c(=O)n(CCCC(=O)NCCCCCCCCNC(=O)CC45CC6CC(CC(C6)C4)C5)nc(C)c3c2C)cc1 | 5.6 | 17.7 | 
Cc1ccc(-n2nc3c(=O)n(CCCC(=O)NCCOCCOCCNC(=O)CC45CC6CC(CC(C6)C4)C5)nc(C)c3c2C)cc1 | 5.4 | 18.5 | 
Cc1ccc(-n2nc3c(=O)n(CCCC(=O)NCCNC(=O)CC45CC6CC(CC(C6)C4)C5)nc(C)c3c2C)cc1 | 10 | 20.4 | 
